Positions of bridges follow the written chain, without caps; N, C: chain ends. Non-standard residues stand in square brackets, D forms with d. Residues, ends and D or L forms follow the SMILES beside them. ξ: configuration not given here. Nva = CCC[C@H](N)C(=O)O; ξA = CC(N)C(=O)O
Columns and labels:
[1] = molecular target: Atrial natriuretic peptide receptor (Homo sapiens) (UniProt P20594+P16066+P17342); assay: Selectivity factor, ratio of NVR and VR relative binding potency; format: protein assay; conditions: Oryctolagus cuniculus
[2] = molecular target: T1, Atrial natriuretic peptide receptor 3 (Homo sapiens) (UniProt P17342); assay: Binding affinity for non-vasorelaxant receptor by competitive displacement of [125I]-AP(103-126) from rabbit lung membranes; format: tissue-based; conditions: Oryctolagus cuniculus, Membrane, target entry is the homologue from another species
T1 sequence (whole entry): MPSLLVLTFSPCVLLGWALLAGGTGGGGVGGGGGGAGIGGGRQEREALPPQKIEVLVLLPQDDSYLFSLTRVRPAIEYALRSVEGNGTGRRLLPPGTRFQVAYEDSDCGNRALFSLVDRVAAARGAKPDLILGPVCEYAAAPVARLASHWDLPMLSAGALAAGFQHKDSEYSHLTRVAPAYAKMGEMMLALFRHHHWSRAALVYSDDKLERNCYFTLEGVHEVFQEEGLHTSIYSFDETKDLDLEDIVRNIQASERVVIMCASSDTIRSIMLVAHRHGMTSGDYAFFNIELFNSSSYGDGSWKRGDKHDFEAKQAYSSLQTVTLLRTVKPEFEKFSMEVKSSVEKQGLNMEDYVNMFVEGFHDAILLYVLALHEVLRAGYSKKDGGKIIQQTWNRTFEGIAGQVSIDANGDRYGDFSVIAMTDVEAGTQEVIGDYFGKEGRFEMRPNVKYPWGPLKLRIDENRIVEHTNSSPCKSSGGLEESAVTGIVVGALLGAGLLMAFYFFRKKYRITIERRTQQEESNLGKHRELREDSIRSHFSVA

[3] = organism: Oryctolagus cuniculus; assay: Binding affinity for vasorelaxant receptor by competitive displacement of [125I]-AP(103-126) from rabbit lung membranes; format: tissue-based; conditions: Membrane
[4] = Apparent binding constant for vasorelaxant subclass of receptors; set-up: species or system Oryctolagus cuniculus
Outline: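 Competitive binding assay on rabbit lung membranes, using atrial peptide analogues.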

SMILES: CC[C@H](C)[C@@H]1NC(=O)[C@H](CCCN=C(N)N)NC(=O)[C@H](CC(=O)O)NC(=O)[C@H]([C@@H](C)CC)NC(=O)[C@H](CCCN=C(N)N)NC(=O)CNC(=O)CNC(=O)[C@H](Cc2ccccc2)NC(=O)CNC(=O)[C@@H](NC(=O)[C@@H](N)CO)CSSC[C@@H](C(=O)N[C@@H](CO)C(=O)N[C@@H](Cc2ccccc2)C(=O)N[C@@H](CCCN=C(N)N)C(N)=O)NC(=O)CNC(=O)CNC(=O)[C@H](CC(C)C)NC(=O)CNC(=O)[C@H](CO)NC(=O)[C@H](CCC(N)=O)NC(=O)[C@H](C)NC(=O)CNC1=O (H-SCGFGGRIDRIGAQSGLGGCSFR-NH2; disulfide 2-20)
- Ratio [1]: 217
- Relative potency [2]: 1.5
- Relative potency [3]: 0.0069

SMILES: CC[C@H](C)[C@@H]1NC(=O)[C@H](CCCN=C(N)N)NC(=O)[C@H](CC(=O)O)NC(=O)[C@H]([C@@H](C)CC)NC(=O)[C@H](CCCN=C(N)N)NC(=O)CNC(=O)CNC(=O)[C@H](Cc2ccccc2)NC(=O)[C@H](CO)NC(=O)[C@@H](NC(=O)[C@@H](N)CO)CSSC[C@@H](C(=O)N[C@@H](CC(N)=O)C(=O)N[C@@H](CO)C(=O)N[C@@H](Cc2ccccc2)C(=O)N[C@@H](CCCN=C(N)N)C(N)=O)NC(=O)CNC(=O)[C@H](CC(C)C)NC(=O)CNC(=O)[C@H](CO)NC(=O)[C@H](CCC(N)=O)NC(=O)[C@H](C)NC(=O)CNC1=O (H-SCSFGGRIDRIGAQSGLGCNSFR-NH2; disulfide 2-19)
- Ratio [1]: 16
- Relative potency [2]: 3.8
- Relative potency [3]: 0.24

SMILES: CC[C@H](C)[C@@H]1NC(=O)[C@H](CCCN=C(N)N)NC(=O)[C@H](CC(=O)O)NC(=O)[C@H]([C@@H](C)CC)NC(=O)[C@H](CCCN=C(N)N)NC(=O)[C@@H](NC(=O)CNC(=O)[C@H](Cc2ccccc2)NC(=O)[C@H](C)NC(=O)[C@H](CO)NC(=O)[C@@H](N)CO)CSSC[C@@H](C(=O)NCC(=O)N[C@@H](CC(C)C)C(=O)NCC(=O)N[C@@H](C)C(=O)N[C@@H](CC(N)=O)C(=O)N[C@@H](CO)C(=O)N[C@@H](Cc2ccccc2)C(=O)N[C@@H](CCCN=C(N)N)C(N)=O)NC(=O)[C@H](CCC(N)=O)NC(=O)[C@H](C)NC(=O)CNC1=O (H-SSAFGCRIDRIGAQCGLGANSFR-NH2; disulfide 6-15)
- Ratio [1]: 485
- Relative potency [2]: 0.63
- Relative potency [3]: 0.0013

SMILES: CC[C@H](C)[C@@H]1NC(=O)[C@H](CCCN=C(N)N)NC(=O)[C@H](CC(=O)O)NC(=O)[C@H]([C@@H](C)CC)NC(=O)[C@H](CCCN=C(N)N)NC(=O)CNC(=O)CNC(=O)[C@H](Cc2ccccc2)NC(=O)[C@H](NC(=O)[C@H](CO)NC(=O)[C@@H](N)CO)CSSC[C@@H](C(=O)N[C@@H](CO)C(=O)N[C@@H](Cc2ccccc2)C(=O)N[C@@H](CCCN=C(N)N)C(N)=O)NC(=O)[C@H](CSC)NC(=O)CNC(=O)[C@H](CC(C)C)NC(=O)CNC(=O)[C@H](CO)NC(=O)[C@H](CCC(N)=O)NC(=O)[C@H](C)NC(=O)CNC1=O
- Ratio [1]: 31
- Relative potency [2]: 3.1
- Relative potency [3]: 0.1

SMILES: CC[C@H](C)[C@@H]1NC(=O)[C@H](CCCN=C(N)N)NC(=O)[C@H](CC(=O)O)NC(=O)[C@H]([C@@H](C)CC)NC(=O)[C@H](CCCN=C(N)N)NC(=O)[C@@H](NC(=O)CNC(=O)[C@H](Cc2ccccc2)NC(=O)[C@H](CSC)NC(=O)[C@H](CO)NC(=O)[C@@H](N)CO)CSSC[C@@H](C(=O)NCC(=O)N[C@@H](CC(C)C)C(=O)NCC(=O)N[C@@H](CSC)C(=O)N[C@@H](CC(N)=O)C(=O)N[C@@H](CO)C(=O)N[C@@H](Cc2ccccc2)C(=O)N[C@@H](CCCN=C(N)N)C(N)=O)NC(=O)[C@H](CCC(N)=O)NC(=O)[C@H](C)NC(=O)CNC1=O (H-SSC(Me)FGCRIDRIGAQCGLGC(Me)NSFR-NH2; disulfide 6-15)
- Ratio [1]: 369
- Relative potency [2]: 0.59
- Relative potency [3]: 0.0016

SMILES: CCC[C@@H]1NC(=O)[C@@H](NC(=O)[C@@H](N)CO)CSSC[C@@H](C(=O)N[C@@H](CC(N)=O)C(=O)N[C@@H](CO)C(=O)N[C@@H](Cc2ccccc2)C(=O)N[C@@H](CCCN=C(N)N)C(N)=O)NC(=O)CNC(=O)[C@H](CC(C)C)NC(=O)CNC(=O)[C@H](CO)NC(=O)[C@H](CCC(N)=O)NC(=O)[C@H](C)NC(=O)CNC(=O)[C@H]([C@@H](C)CC)NC(=O)[C@H](CCCN=C(N)N)NC(=O)[C@H](CC(=O)O)NC(=O)[C@H]([C@@H](C)CC)NC(=O)[C@H](CCCN=C(N)N)NC(=O)CNC(=O)CNC(=O)[C@H](Cc2ccccc2)NC1=O (H-SC[Nva]FGGRIDRIGAQSGLGCNSFR-NH2; disulfide 2-19)
- Ratio [1]: 89
- Relative potency [2]: 0.75
- Relative potency [3]: 0.0084

SMILES: CC[C@H](C)[C@@H]1NC(=O)[C@H](CCCN=C(N)N)NC(=O)[C@H](CC(=O)O)NC(=O)[C@H]([C@@H](C)CC)NC(=O)[C@H](CCCN=C(N)N)NC(=O)CNC(=O)CNC(=O)[C@H](Cc2ccccc2)NC(=O)[C@@H](NC(=O)[C@H](CO)NC(=O)[C@@H](N)CO)CSSC[C@@H](C(=O)N[C@@H](CO)C(=O)N[C@@H](CC(N)=O)C(=O)N[C@@H](CO)C(=O)N[C@@H](Cc2ccccc2)C(=O)N[C@@H](CCCN=C(N)N)C(N)=O)NC(=O)[C@H](CC(C)C)NC(=O)CNC(=O)[C@H](CO)NC(=O)[C@H](CCC(N)=O)NC(=O)[C@H](C)NC(=O)CNC1=O (H-SSCFGGRIDRIGAQSGLCSNSFR-NH2; disulfide 3-18)
- Ratio [1]: 23
- Relative potency [2]: 1.3
- Relative potency [3]: 0.056

SMILES: CC[C@H](C)[C@@H]1NC(=O)[C@H](CCCN=C(N)N)NC(=O)[C@H](CC(=O)O)NC(=O)[C@H]([C@@H](C)CC)NC(=O)[C@H](CCCN=C(N)N)NC(=O)CNC(=O)CNC(=O)[C@H](Cc2ccccc2)NC(=O)C(C)NC(=O)[C@@H](NC(=O)[C@@H](N)CO)CSSC[C@@H](C(=O)N[C@@H](CC(N)=O)C(=O)N[C@@H](CO)C(=O)N[C@@H](Cc2ccccc2)C(=O)N[C@@H](CCCN=C(N)N)C(N)=O)NC(=O)CNC(=O)[C@H](CC(C)C)NC(=O)CNC(=O)[C@H](CO)NC(=O)[C@H](CCC(N)=O)NC(=O)[C@H](C)NC(=O)CNC1=O (some centres undefined) (H-SC[ξA]FGGRIDRIGAQSGLGCNSFR-NH2; disulfide 2-19)
- Ratio [1]: 25
- Relative potency [2]: 2.2
- Relative potency [3]: 0.088

SMILES: CC[C@H](C)[C@@H]1NC(=O)[C@H](CCCN=C(N)N)NC(=O)[C@H](CC(=O)O)NC(=O)[C@H]([C@@H](C)CC)NC(=O)[C@H](CCCN=C(N)N)NC(=O)CNC(=O)CNC(=O)[C@H](Cc2ccccc2)NC(=O)[C@H](CSC)NC(=O)[C@@H](NC(=O)[C@@H](N)CO)CSSC[C@@H](C(=O)N[C@@H](CC(N)=O)C(=O)N[C@@H](CO)C(=O)N[C@@H](Cc2ccccc2)C(=O)N[C@@H](CCCN=C(N)N)C(N)=O)NC(=O)CNC(=O)[C@H](CC(C)C)NC(=O)CNC(=O)[C@H](CO)NC(=O)[C@H](CCC(N)=O)NC(=O)[C@H](C)NC(=O)CNC1=O (H-SCC(Me)FGGRIDRIGAQSGLGCNSFR-NH2; disulfide 2-19)
- Ratio [1]: 24
- Relative potency [2]: 6.6
- Relative potency [3]: 0.28

SMILES: CC[C@H](C)[C@@H]1NC(=O)[C@H](CCCN=C(N)N)NC(=O)[C@H](CC(=O)O)NC(=O)[C@H]([C@@H](C)CC)NC(=O)[C@H](CCCN=C(N)N)NC(=O)[C@@H](NC(=O)CNC(=O)[C@H](Cc2ccccc2)NC(=O)CNC(=O)[C@H](CO)NC(=O)[C@@H](N)CO)CSSC[C@@H](C(=O)NCC(=O)N[C@@H](CC(C)C)C(=O)NCC(=O)NCC(=O)N[C@@H](CC(N)=O)C(=O)N[C@@H](CO)C(=O)N[C@@H](Cc2ccccc2)C(=O)N[C@@H](CCCN=C(N)N)C(N)=O)NC(=O)[C@H](CCC(N)=O)NC(=O)[C@H](C)NC(=O)CNC1=O (H-SSGFGCRIDRIGAQCGLGGNSFR-NH2; disulfide 6-15)
- Ratio [1]: 118
- Relative potency [2]: 1.3
- Relative potency [3]: 0.011
- Ki [4]: 7.4 nM

SMILES: CC[C@H](C)[C@@H]1NC(=O)[C@H](CCCN=C(N)N)NC(=O)[C@H](CC(=O)O)NC(=O)[C@H]([C@@H](C)CC)NC(=O)[C@H](CCCN=C(N)N)NC(=O)CNC(=O)CNC(=O)[C@H](Cc2ccccc2)NC(=O)C(C)NC(=O)[C@@H](NC(=O)[C@@H](N)CO)CSSC[C@@H](C(=O)N[C@@H](CO)C(=O)N[C@@H](Cc2ccccc2)C(=O)N[C@@H](CCCN=C(N)N)C(N)=O)NC(=O)C(C)NC(=O)CNC(=O)[C@H](CC(C)C)NC(=O)CNC(=O)[C@H](CO)NC(=O)[C@H](CCC(N)=O)NC(=O)[C@H](C)NC(=O)CNC1=O (some centres undefined) (H-SC[ξA]FGGRIDRIGAQSGLG[ξA]CSFR-NH2; disulfide 2-20)
- Ratio [1]: 464
- Relative potency [2]: 1.3
- Relative potency [3]: 0.0028

— ChEMBL document CHEMBL1124687, “Analogues of atriopeptin(103-125)amide having high binding selectivity” (J Med Chem, 1989)
